Assay results: ChEMBL document CHEMBL1149086, “Antimalarial and antitumor evaluation of novel C-10 non-acetal dimers of 10beta-(2-hydroxyethyl)deoxoartemisinin” (J Med Chem, 2004)

What was measured:
[1] = test system: Plasmodium falciparum; assay: In vitro antimalarial activity against Plasmodium falciparum HB3 by [3H]hypoxanthine uptake; format: functional, organism-based
[2] = test system: Plasmodium falciparum; assay: In vitro antimalarial activity against Plasmodium falciparum K1 by [3H]hypoxanthine uptake; format: functional, organism-based
[3] = test system: Jurkat; assay: Inhibitory concentration against Jurkat cells; format: functional, cell-based; conditions: Homo sapiens
Method in brief: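 Jurkat cells were grown in RPMI-1640 with 10% v/v FBS and 1% v/v L-glutamine at 37 °C under humidified 5% CO2, kept below 1 × 10⁶ cells/mL, with viability above 95%. Cells were plated at 1 × 10⁵/well and exposed to 10⁻¹⁰–10⁻⁴ M drug for 72 h, with final DMSO below 0.5% v/v. [³H]-thymidine (0.5 μCi/well) was added at 48 h for the final 24 h, and incorporation was read by β-scintillation counting.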

[4] = test system: HL-60; assay: Inhibitory concentration against HL60 cells; format: functional, cell-based; conditions: Homo sapiens
Method in brief: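 HL60 (2.5 × 10⁴/well) or Jurkat (1 × 10⁵/well) in RPMI-1640 with 10% FBS and 1% L-glutamine, 5% CO2, 37 °C. Exposed to 10⁻¹⁰–10⁻⁴ M for 72 h, final DMSO below 0.5% v/v. [3H]-thymidine (0.5 μCi) added for the final 24 h. Incorporation counted by β-scintillation.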

Row | IC50 [3] | IC50 [4] | SMILES | IC50 [1] | IC50 [2]
1 | – | – | C[C@H]1[C@@H](CCOCc2ccccc2COCC[C@H]2O[C@@H]3O[C@]4(C)CC[C@H]5[C@H](C)CC[C@@H]([C@H]2C)[C@@]35OO4)O[C@@H]2O[C@]3(C)CC[C@H]4[C@H](C)CC[C@@H]1[C@@]24OO3 | 1.3 nM | 2.9 nM
2 | – | – | C[C@H]1[C@@H](CCOC(=O)CCC(=O)OCC[C@H]2O[C@@H]3OC4(C)CC[C@H]5[C@H](C)CC[C@@H]([C@H]2C)[C@@]35OO4)O[C@@H]2OC3(C)CC[C@H]4[C@H](C)CC[C@@H]1[C@@]24OO3 (single isomer, unassigned) | 1.4 nM | 1.8 nM
3 | 1700 nM | 510 nM | COc1cccc2c1C(=O)c1c(O)c3c(c(O)c1C2=O)C[C@@](O)(C(=O)CO)C[C@@H]3O[C@H]1C[C@H](N)[C@H](O)[C@H](C)O1 [DOXORUBICIN] | – | –
4 | – | – | C[C@H]1[C@@H](CCOC(=O)c2ccccc2C(=O)OCC[C@H]2O[C@@H]3O[C@]4(C)CC[C@H]5[C@H](C)CC[C@@H]([C@H]2C)[C@@]35OO4)O[C@@H]2O[C@]3(C)CC[C@H]4[C@H](C)CC[C@@H]1[C@@]24OO3 | 1.6 nM | 2.6 nM
5 | – | – | C[C@H]1[C@@H](CCOC(=O)CCCC(=O)OCC[C@H]2O[C@@H]3OC4(C)CC[C@H]5[C@H](C)CC[C@@H]([C@H]2C)[C@@]35OO4)O[C@@H]2OC3(C)CC[C@H]4[C@H](C)CC[C@@H]1[C@@]24OO3 (single isomer, unassigned) | 1.1 nM | 2.4 nM
6 | – | – | COP(=O)(OC)OCC[C@H]1O[C@@H]2O[C@]3(C)CC[C@H]4[C@H](C)CC[C@@H]([C@H]1C)[C@@]24OO3 | – | 2.2 nM
7 | – | – | C[C@@H]1CC[C@H]2[C@@H](C)C(=O)O[C@@H]3O[C@@]4(C)CC[C@@H]1[C@]32OO4 [ARTEMISININ] | – | 12.3 nM
8 | – | – | C[C@H]1[C@@H](CCOP(=O)(Oc2ccccc2)Oc2ccccc2)O[C@@H]2O[C@]3(C)CC[C@H]4[C@H](C)CC[C@@H]1[C@@]24OO3 | – | 3.1 nM
9 | – | – | C[C@H]1[C@@H](CCOCc2ccc(COCC[C@H]3O[C@@H]4O[C@]5(C)CC[C@H]6[C@H](C)CC[C@@H]([C@H]3C)[C@@]46OO5)cc2)O[C@@H]2O[C@]3(C)CC[C@H]4[C@H](C)CC[C@@H]1[C@@]24OO3 | – | 2.4 nM
10 | – | – | C[C@H]1[C@@H](CCOCc2cccc(COCC[C@H]3O[C@@H]4O[C@]5(C)CC[C@H]6[C@H](C)CC[C@@H]([C@H]3C)[C@@]46OO5)c2)O[C@@H]2OC3(C)CC[C@H]4[C@H](C)CC[C@@H]1[C@@]24OO3 (single isomer, unassigned) | 2.1 nM | 2.7 nM
11 | – | – | C[C@H]1[C@@H](CCOC(=O)c2cccc(C(=O)OCC[C@H]3O[C@@H]4O[C@]5(C)CC[C@H]6[C@H](C)CC[C@@H]([C@H]3C)[C@@]46OO5)c2)O[C@@H]2O[C@]3(C)CC[C@H]4[C@H](C)CC[C@@H]1[C@@]24OO3 | – | 42.2 nM
12 | 101000 nM | 1210 nM | CC(=O)C1C(=O)C=C(C)OC1=O (stereo not given) [DEHYDROACETIC ACID] | – | –
13 | – | – | C[C@H]1[C@@H](CCOC(=O)c2ccc(C(=O)OCC[C@H]3O[C@@H]4O[C@]5(C)CC[C@H]6[C@H](C)CC[C@@H]([C@H]3C)[C@@]46OO5)cc2)O[C@@H]2O[C@]3(C)CC[C@H]4[C@H](C)CC[C@@H]1[C@@]24OO3 | – | 4.6 nM
